Laboratory results taken from ChEMBL document CHEMBL3091299, “Adamantyl derivative as a potent inhibitor of Plasmodium FK506 binding protein 35” (ACS Med Chem Lett, 2013).
pIC50: −log10 of the molar value. The source made the active and inactive calls. No cut-off for these calls is given here.

Tests used:
[1] = tested on: Plasmodium falciparum; experiment: Antimicrobial activity against Plasmodium falciparum 3D7 infected in erythrocytes assessed as schizont-stage maturation at 500 nM after 4 to 24 hrs by Giemsa-staining based microscopy relative to control; type: functional, organism-based
[2] = Inhibition of Plasmodium falciparum recombinant FKBP35 using Succ-Ala-Leu-Pro-Phe-pNA as substrate after 30 mins by UV-Vis spectrophotometry in presence of alpha-chymotrypsin
[3] = tested on: Plasmodium falciparum; experiment: Antimicrobial activity against Plasmodium falciparum 3D7 infected in erythrocytes assessed as ring-stage maturation at 500 nM after 4 to 24 hrs by Giemsa-staining based microscopy relative to control; type: functional, organism-based
[4] = tested on: Plasmodium falciparum; experiment: Antimicrobial activity against mid-ring stage Plasmodium falciparum 3D7 infected in erythrocytes assessed as reduction in trophozoite stage development at 500 nM after 16 to 24 hrs by Giemsa-staining based microscopy relative to control; type: functional, organism-based
How it was run: (§1)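 Highly synchronized ring-infected erythrocytes (3D7) followed over one full 48 h intraerythrocytic cycle with inhibitor, chloroquine, artemisinin, or no treatment. Parasitaemia (%) and morphology were scored from Giemsa-stained smears every 8 h, with untreated parasites as reference.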

[5] = tested on: Plasmodium falciparum; experiment: Antimicrobial activity against mid-ring stage Plasmodium falciparum 3D7 infected in erythrocytes assessed as reduction in parasitemia at 500 nM after 8 hrs by Giemsa-staining based microscopy relative to control; type: functional, organism-based; how it was run: as §1
[6] = tested on: Plasmodium falciparum; experiment: Antimicrobial activity against mid-ring stage Plasmodium falciparum 3D7 infected in erythrocytes assessed as death and disintegration of parasite at 500 nM after 16 to 24 hrs by Giemsa-staining based microscopy relative to control; type: functional, organism-based; how it was run: as §1
[7] = tested on: Plasmodium falciparum; experiment: Antimicrobial activity against mid-ring stage Plasmodium falciparum 3D7 infected in erythrocytes assessed as change in parasite morphology at 500 nM after 8 hrs by Giemsa-staining based microscopy relative to control; type: functional, organism-based; how it was run: as §1
[8] = species on record: Homo sapiens; experiment: Inhibition of human recombinant calcineurin phosphatase activity using RII phosphopeptide as substrate incubated 10 to 30 mins prior to substrate addition by spectrophotometry
[9] = tested on: Plasmodium falciparum; experiment: Antimicrobial activity against Plasmodium falciparum 3D7 infected in erythrocytes assessed as disintegration of trophozoite-stage maturation at 500 nM after 16 hrs by Giemsa-staining based microscopy relative to control; type: functional, organism-based
[10] = Inhibition of Plasmodium vivax recombinant FKBP35 using Succ-Ala-Leu-Pro-Phe-pNA as substrate after 30 mins by UV-Vis spectrophotometry in presence of alpha-chymotrypsin
[11] = tested on: Plasmodium falciparum; experiment: Antimicrobial activity against Plasmodium falciparum 3D7 infected in erythrocytes assessed as impairment of trophozoite-stage maturation at 500 nM after 8 hrs by Giemsa-staining based microscopy relative to control; type: functional, organism-based

Structure (SMILES) | Activity [1] | pIC50 [2] | Activity [3] | Activity [4] | Activity [5] | Activity [6] | Activity [7] | inhibition [8] | further results
O=C(NNC(=O)C12CC3CC(CC(C3)C1)C2)c1cccc2ccccc12 | inactive | 7.31 | inactive |  |  |  |  |  | 
CCN(CC)CCCC(C)Nc1ccnc2cc(Cl)ccc12 (stereo not drawn) |  |  |  | Active | inactive | Active | inactive |  | 
C=CC[C@@H]1/C=C(\C)C[C@H](C)C[C@H](OC)[C@H]2O[C@@](O)(C(=O)C(=O)N3CCCC[C@H]3C(=O)O[C@H](/C(C)=C/[C@@H]3CC[C@@H](O)[C@H](OC)C3)[C@H](C)[C@@H](O)CC1=O)[C@H](C)C[C@@H]2OC |  |  |  |  |  |  |  | Active | 
O=C(NNC(=O)C12CC3CC(CC(C3)C1)C2)c1ccncc1 | inactive | 7.08 | inactive | Active | inactive | Active | inactive | inactive | Activity [9]: Active; pIC50 [10]: 7.12; Activity [11]: Active
O=C(NNC(=O)C12CC3CC(CC(C3)C1)C2)c1ccccc1 | inactive | 7.02 | inactive |  |  |  |  |  | 
C[C@@H]1CC[C@H]2[C@@H](C)C(=O)O[C@@H]3O[C@@]4(C)CC[C@@H]1[C@]32OO4 |  |  |  |  | Active |  |  |  | 
